Bioassay records as filed in PubChem.
The list is not random: actives were taken first. Their share in the collection is about 3.5%.
RGS4 act = RGS4 potentiation or activation. HEK293 M3R/inducible RGS4, carbachol calcium flux Fluo4; hits give low values. B-score at 10 µM. 310,000 compounds, 0.92% hits. AID 463111;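 active = B-score of the integrated calcium signal more than 4 SD below the library mean, with starting fluorescence not abnormally high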;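 note: negative B-score means reduced calcium response which marks RGS4 activation or potentiation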
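Detection: kinetic calcium fluorescence imaging with Fluo4-AM dye, 2 µM / Material: HEK293 cells with stable M3R and inducible RGS4 / Schedule: recording 10 s baseline at 1 Hz, 100 s post-agonist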
MrgX1 ag = agonists of human MrgX1 receptor. MrgX1-HEK293 cells, Fluo-4 calcium fluorescence, agonist mode; hits give high values. B-score at 10 µM. 310,000 compounds, 0.44% hits. AID 588627;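 active = calcium response B-score plate-corrected fluorescence ratio at least 3 library SD, with starting fluorescence B-score inside 5 SD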
Target sequence (Q96LB2 whole entry, looked up): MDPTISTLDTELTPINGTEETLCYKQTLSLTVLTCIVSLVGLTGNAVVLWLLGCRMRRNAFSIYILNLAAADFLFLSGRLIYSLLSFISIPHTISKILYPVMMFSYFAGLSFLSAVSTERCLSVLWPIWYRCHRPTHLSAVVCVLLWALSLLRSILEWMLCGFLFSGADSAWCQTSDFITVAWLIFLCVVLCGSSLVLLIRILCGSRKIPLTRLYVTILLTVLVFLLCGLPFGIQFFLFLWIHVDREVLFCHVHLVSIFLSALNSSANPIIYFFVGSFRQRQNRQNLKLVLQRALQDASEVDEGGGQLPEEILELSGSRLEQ
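Material: MrgX1-expressing HEK293 cells / Dosing: compound as first of three additions / Incubation: overnight seeding, then 1 h dark dye loading / Signal: Fluo-4 NW calcium fluorescence / Evaluation: B-scored fluorescence response ratio / Benchmarks: positive and negative control wells on each plate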
MrgX1 allo act = human MrgX1 positive allosteric modulation, primary screen; Q96LB2; MrgX1-HEK293, Fluo-4 calcium flux, FDSS; hits give high values; B-score at 10 µM; 310,000 compounds, 0.63% hits;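 active = plate-corrected calcium response at least 3 library SD above typical, normal starting fluorescence, not activating the receptor alone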;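 note: compound read alongside a low EC10 to EC30 dose of BAM8-22 agonist; peak minus trough fluorescence over baseline measured at the second addition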
RGS4 block = human RGS4 inhibition; P49798; HEK293 M3R/RGS4 inducible, Fluo-4 calcium flux; hits give high values; triggered by carbachol at its EC20; B-score at 10 µM; 310,000 compounds, 0.45% hits; AID 463165;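 active = B-score, a plate-corrected calcium signal, over three deviations above library mean, with baseline fluorescence within five deviations of library mean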;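 note: RGS4 expression induced by doxycycline in cells with stable M3 receptor; B-score is computed from the integrated fluorescence ratio over baseline after carbachol; higher B-score means a larger calcium signal and so more RGS4 inhibition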
Target sequence (P49798 whole entry, looked up): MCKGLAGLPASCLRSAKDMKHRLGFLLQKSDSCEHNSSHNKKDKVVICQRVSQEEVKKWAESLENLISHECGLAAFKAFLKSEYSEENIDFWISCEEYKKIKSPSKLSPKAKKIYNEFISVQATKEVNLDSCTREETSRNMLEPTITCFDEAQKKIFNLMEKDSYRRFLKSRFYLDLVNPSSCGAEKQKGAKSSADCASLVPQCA
MrgX1 antagonist = antagonists of human MrgX1 receptor | Q96LB2 | MRGX1-HEK293 calcium flux, Fluo-4, BAM8-22 antagonism; hits give low values | B-score at 10 µM | 310,000 compounds, 1.3% hits | AID 588676;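 active = calcium-response B-score plate-corrected more than 3 library SD below zero, starting fluorescence within 5 deviations, no agonist response on first addition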;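 note: peak minus trough fluorescence over baseline after final BAM8-22 challenge near maximal dose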
RGS4 activ val = RGS4 activation, validation assay; 1,100 compounds, 89% hits; HEK293 M3R/RGS4 inducible, carbachol calcium flux Fluo4; inhibition, % at 10 µM; shares compounds with RGS4 act; AID 602282;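 active = inhibition above 3 SD of the buffer control wells, cut at about 41% in these data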;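 note: signal is the integrated peak-minus-minimum Fluo4 fluorescence over baseline ratio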
RGS4 act ctr = counter-screen for RGS4 activators: effect in non-induced cells; shares compounds with RGS4 act; HEK293 M3R non-induced RGS4, Fluo4 calcium flux; after carbachol challenge at its EC90; inhibition, % at 10 µM; 1,100 compounds, 82% hits; AID 602283;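 active = inhibition exceeding 3 SD of buffer-only control wells, cut at about 26% in these data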;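 note: percent drop in integrated peak-minus-baseline over baseline Fluo4 ratio after carbachol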
Active calls of the source: *; i = inactive; . = no result shown.

SMILES	RGS4 act	MrgX1 ag	MrgX1 allo act	RGS4 block	MrgX1 antagonist	RGS4 activ val	RGS4 act ctr
CN(C)C(CNC(=O)c1ccc(C2SCCS2)cc1)c1ccccc1 (stereo not drawn)	-10*	i	i	i	i	94*	80*
CSc1nsc(SC)c1C(=O)Nc1ccc(C(C)(C)C)cc1	-11*	i	i	i	i	93*	79*
CC(C)c1ncc(S(=O)(=O)c2ccc(C(F)(F)F)cn2)c(N)n1	i	i	i	i	i	.	.
O=C(CCCC(=O)N(CC(=O)NC1CCCCC1)Cc1ccc2c(c1)OCO2)Nc1ccccn1	i	i	i	i	i	.	.
CN1CCN(CC(O)(c2ccc(Cl)cc2)c2ccc(Cl)cc2)CC1	-10*	i	i	i	i	92*	65*
CCOc1ccccc1NC(=S)NCc1cccn1C	i	i	i	i	i	.	.
CC1CCCN(CCCCOc2cccc(Br)c2)C1 (stereo not drawn)	-7.5*	i	i	i	i	92*	64*
Cc1ccc(S(=O)(=O)NCCC2=CCCCC2)cc1C(N)=O	i	i	i	i	i	.	.
c1ccc(-c2cc(-c3nc4ccccc4[nH]3)c3ccccc3n2)cc1	-9.6*	i	i	i	i	94*	77*
Cc1ccc(OCCC(=O)OCC(=O)NC(=O)c2ccccc2)cc1	i	i	i	i	i	.	.
CN(CC#CC(O)(c1ccccc1)c1ccccc1)C(C)(C)C	-10*	i	i	i	i	94*	91*
Cc1ccsc1/C=N/NC(=O)c1sccc1C	i	i	i	i	i	.	.
Cc1ccc(C)c(N2CCN(C(=O)c3ccc(CS(=O)(=O)c4ccccc4C)o3)CC2)c1	-8.8*	i	i	i	i	88*	66*
Cc1ccc(-c2nn3cnnc3c3ccccc23)cc1	i	i	i	i	i	.	.
CCn1nc(C)c(NS(=O)(=O)c2ccccc2)c1C	i	i	i	i	i	.	.
CCN(CC(=O)Nc1c(F)cccc1F)C(=O)c1ccc(N2CCCC2=O)cc1	i	i	i	i	i	.	.
Cc1ccc(COc2ccc(CNCCCN3CCCCCC3=O)cc2)cc1	-12*	i	i	i	i	93*	65*
CCc1nnc(NC(=O)c2sc3nc4cc(C)ccc4cc3c2N)s1	-8.8*	i	i	i	i	72*	32*
COc1ccc(-c2csc3nc(C)nc(N4CCN(c5ccc(C(C)=O)cc5)CC4)c23)cc1OC	i	i	i	i	i	.	.
N#Cc1ccccc1NC(=O)c1ccc2c(Cl)c3c(nc2c1)CCCC3	-8.1*	i	i	i	i	72*	47*
C=CCN1C(=O)/C(=C2\SC(N3CCOCC3)=NC2=O)c2cc(Br)ccc21	-8.6*	i	i	i	i	86*	63*
NC(=O)C[N+]1(CC#CC(O)(c2ccccc2)c2ccccc2)CCCC1	-12*	i	i	i	i	52*	0
O=C(CNC(=O)c1ccc2c(c1)OCCO2)N/N=C/c1ccc([N+](=O)[O-])cc1	i	i	i	i	i	.	.
COc1ccc2cc(C(=O)N3CCC(Cc4ccccc4)CC3)[nH]c2c1	-7.9*	i	i	i	i	0	0
CN(C)CCNc1nc(-c2ccco2)c2c(c1C#N)CC(C)(C)OC2	i	i	i	i	i	.	.
SMILES	RGS4 act	MrgX1 ag	MrgX1 allo act	RGS4 block	MrgX1 antagonist	RGS4 activ val	RGS4 act ctr
COc1ccc(N2CCN(c3ncnc4scc(-c5ccccc5)c34)CC2)cc1	-7.9*	i	i	i	i	54*	0
CCOC(=O)[C@@H]1[C@H]2COc3cc(OC)ccc3[C@@H]2N2C(=O)N(c3ccc(Br)cc3)C(=O)[C@]12C	i	i	i	i	i	.	.
CC1CC(C)CN(C2CCN(Cc3cccnc3)CC2)C1 (stereo not drawn)	i	i	i	i	i	.	.
CCCc1ncc(C(O)(c2ccccc2)c2ccc(C)cc2)n1C (stereo not drawn)	-7.9*	i	i	i	i	92*	63*
N#Cc1ccsc1NC(=O)c1cccc([N+](=O)[O-])c1	i	i	i	i	i	.	.
Cc1cc(C)c2nc3nc(C)c(C)cc3c(N)c2c1	-9.3*	.	.	i	.	90*	65*
COc1ccc(N2CCN(c3ncnc4scc(-c5ccc(C)cc5)c34)CC2)cc1	-7.9*	i	i	i	i	0	0
CN1CCN(CC#CC(C)(O)C2CC3C=CC2C3)CC1 (stereo not drawn)	i	i	i	i	i	.	.
COc1ccc(OC)c(/C=N/NC(=O)CCN2CCN(C(c3ccccc3)c3ccccc3)CC2)c1	-11*	i	i	i	i	92*	94*
CC(C)CNC(=O)COC(=O)c1n[nH]c2ccccc12	i	i	i	i	i	.	.
CN(CC(=O)Nc1ccc(C#N)cc1)Cc1ccc(Cl)c(Cl)c1	-8.7*	i	i	i	i	92*	95*
O=C(Nc1ccc(F)cc1F)c1cc(-c2ccco2)on1	i	i	i	i	i	.	.
CCc1nn(C)c(N)c1C	i	i	i	i	i	.	.
COc1cccc(OCCCCN2CCCCC2)c1	i	i	i	i	i	.	.
OC(CNCc1ccc(Cl)cc1)(c1ccccc1)c1ccc(F)cc1 (stereo not drawn)	-9.4*	i	i	i	i	94*	86*
Cc1cccc(NC(=S)NNC(=O)c2ccc(Br)o2)c1	i	i	i	i	i	.	.
Cc1cc(C)c2c(CN3CCN(Cc4ccc5c(c4)OCO5)CC3)cc(=O)oc2c1C	-7.7*	i	i	i	i	76*	28*
C/C(O)=C(/C#N)c1nc2ccccc2[nH]1	i	i	i	i	i	.	.
CCOc1ccc(S(=O)(=O)n2cnc3cc(C)c(C)cc32)cc1	-9.9*	i	i	i	i	94*	95*
